Measurements: ChEMBL document CHEMBL1142787, “Bicyclic nucleoside inhibitors of Varicella-Zoster virus: the effect of branching in the p-alkylphenyl side chain” (Bioorg Med Chem Lett, 2005)

Assays:
[1] = Effective concentration required to reduce Varicella Zoster virus OKA plaque formation by using DMSO as solvent; assay type: functional, Human alphaherpesvirus 3
[2] = Minimal cytotoxic concentration required to alter microscopically detectable cell morphology; assay type: functional
How it was run: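 Cell morphology scored by microscopy; compounds dissolved in neat DMSO, then diluted in biological media to stock solutions of ca. 50–200 μM with 1% DMSO; MCC recorded as the minimal concentration that alters microscopically detectable morphology.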

[3] = Effective concentration required to reduce thymidine kinase-Varicella Zoster virus YS/R plaque formation by using DMSO as solvent; assay type: functional, Human alphaherpesvirus 3
[4] = test system: HEL (human embryonic lung fibroblasts); assay: Cytotoxic concentration required to inhibit Hel cell growth by using DMSO as solvent

EC50 [1]: 1.5 µM | EC50 [3]: 53 µM
Structure (SMILES): Nc1nc2c(ncn2COCCO)c(=O)[nH]1 [ACYCLOVIR]
MCC [2]: > 200 µM | CC50 [4]: > 400 µM
